Converted amounts (≈) assume the structure as drawn. Each block holds one molecule with its values, some of them ahead of it.
What was measured:
[1] = tested on: L6; assay: Cytotoxicity against rat L6 cells; type: cell-based
Outline: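 Rat skeletal myoblast (L-6) line; cytotoxicity values reported in µg/mL.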

[2] = tested on: Trypanosoma brucei rhodesiense; assay: Antitrypanosomal activity against Trypanosoma brucei rhodesiense; type: functional, organism-based
[3] = tested on: Trypanosoma cruzi; assay: Antitrypanosomal activity against Trypanosoma cruzi in rat L6 cells; type: functional, organism-based
[4] = tested on: Plasmodium falciparum; assay: Antiplasmodial activity against chloroquine and pyrimethamine-resistant Plasmodium falciparum K1 in erythrocytes by [3H]hypoxanthine uptake; type: functional, organism-based

SMILES: COc1cc(C)c(-c2ccc3cc(C)nc(C)c3c2O)c2cccc(O)c12 [ENT-DIONCOPHYLLEINE A]
IC50 [1]: 20.6 µg/mL (≈ 57.3 µM)
IC50 [2]: 1.4 µg/mL (≈ 3.9 µM)
IC50 [3]: 21.8 µg/mL (≈ 60.7 µM)
IC50 [4]: 3.1 µg/mL (≈ 8.62 µM)

IC50 [3]: 0.55 µg/mL (≈ 2.11 µM)
SMILES: O=C(Cn1ccnc1[N+](=O)[O-])NCc1ccccc1 [BENZNIDAZOLE]

SMILES: COc1cccc2c(-c3ccc4cc(C)nc(C)c4c3O)c(C)cc(OC)c12
IC50 [2]: 5.6 µg/mL (≈ 15 µM)
IC50 [3]: 54 µg/mL (≈ 145 µM)
IC50 [4]: 3.9 µg/mL (≈ 10.4 µM)

SMILES: COc1ccc(-c2ccc3cc(C)nc(C)c3c2O)c2cc(C)cc(OC)c12 [DIONCOPHYLLEINE D]
IC50 [2]: 4.7 µg/mL (≈ 12.6 µM)
IC50 [3]: 24.3 µg/mL (≈ 65.1 µM)
IC50 [4]: 0.5 µg/mL (≈ 1.34 µM)

Source: ChEMBL document CHEMBL1158754, “ent-Dioncophylleine A and related dehydrogenated naphthylisoquinoline alkaloids, the first Asian dioncophyllaceae-type alkaloids, from the "new"plant species Ancistrocladus benomensis” (J Nat Prod, 2005)
